Mdm2-MdmX inh – inhibitors of human Mdm2/MdmX interaction. O15151+Q00987. SaOS-2 split-luciferase Mdm2/MdmX complementation, luminescence. inhibition, % at 8 µM. 3% of 330,000 active. AID 485346;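 active means inhibition of at least 50% at 8 µM in the primary screen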
Target sequence (O15151 whole entry, looked up): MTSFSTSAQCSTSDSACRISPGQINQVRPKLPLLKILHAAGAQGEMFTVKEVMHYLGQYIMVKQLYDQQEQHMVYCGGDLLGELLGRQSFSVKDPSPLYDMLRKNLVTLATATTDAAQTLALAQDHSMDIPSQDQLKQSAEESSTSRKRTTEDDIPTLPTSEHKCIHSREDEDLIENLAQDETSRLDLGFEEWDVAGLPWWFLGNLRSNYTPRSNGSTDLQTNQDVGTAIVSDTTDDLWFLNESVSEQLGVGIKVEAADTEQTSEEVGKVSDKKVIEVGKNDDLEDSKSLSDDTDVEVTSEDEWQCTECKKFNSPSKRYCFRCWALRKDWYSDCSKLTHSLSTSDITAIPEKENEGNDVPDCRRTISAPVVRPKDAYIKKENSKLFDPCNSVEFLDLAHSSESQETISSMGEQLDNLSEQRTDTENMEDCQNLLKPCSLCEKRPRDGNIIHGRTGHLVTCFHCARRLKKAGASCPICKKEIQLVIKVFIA
Target sequence (Q00987 whole entry, looked up): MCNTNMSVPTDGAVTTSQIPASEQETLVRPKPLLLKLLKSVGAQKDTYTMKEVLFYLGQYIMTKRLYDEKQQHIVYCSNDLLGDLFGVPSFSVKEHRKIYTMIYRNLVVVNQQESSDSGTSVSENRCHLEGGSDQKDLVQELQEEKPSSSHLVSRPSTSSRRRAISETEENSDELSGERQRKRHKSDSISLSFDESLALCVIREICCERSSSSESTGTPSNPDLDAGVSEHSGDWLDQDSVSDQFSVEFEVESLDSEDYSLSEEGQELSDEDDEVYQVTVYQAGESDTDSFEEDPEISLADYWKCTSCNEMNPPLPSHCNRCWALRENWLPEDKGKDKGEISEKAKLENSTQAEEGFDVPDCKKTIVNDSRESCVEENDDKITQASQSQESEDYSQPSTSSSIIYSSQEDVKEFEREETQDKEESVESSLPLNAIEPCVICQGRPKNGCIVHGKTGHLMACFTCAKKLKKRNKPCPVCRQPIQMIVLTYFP
CSC inhib – blocks cancer stem cells; cancer stem cell-like cells viability, luminescence; inhibition, % at 7.5 µM; 1.1% of 300,000 active; AID 2717; in the data active means inhibition above about 75%; tested in HMLE shEcad cells
CHOP UPR activ – apoptotic UPR (CHOP) activation; 0.34% of 330,000 active; activation, % at 10 µM; CHO-CHOP luciferase reporter, luminescence; percent of tunicamycin response over DMSO baseline;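 active means at 10 µM dose, activation of 40% or more, normalized to positive control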
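Assay system: CHO cells with stable CHOP pathway luciferase reporter; Buffer or medium: F12 plus 10% serum; Times: 16-18 h cell attachment, then 6 h compound exposure, 37 °C; Signal: luciferase luminescence; Read-out basis: percent activation relative to tunicamycin control; Control set: tunicamycin high control, DMSO low control.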
UPR XBP1 act – adaptive UPR (XBP1) activation; CHO-XBP1 luciferase reporter, IRE1-XBP1 UPR activation, luminescence; percent of tunicamycin response, DMSO as zero; activation, % at 20 µM; 0.33% of 330,000 active;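 active means versus positive control, 20 µM dose yields 30% or more activation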
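Material – CHO cell line with stable XBP1 luciferase reporter · Buffer or medium – F12 plus 10% FBS · Compound – single point, 20 µM final compound, 1% DMSO · Schedule – 16-18 h cell attachment at 37 °C, then 6 h compound exposure · Signal – Steady-Glo luminescence read · Benchmarks – high control tunicamycin 10 µg/mL final, low control DMSO vehicle only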
SKKanGAS inh – SKKanGAS growth inhibition. S. pyogenes SKKanGAS, kanamycin growth, BacTiter-Glo, 6 h. inhibition, % at 7.5 µM. 1.3% of 300,000 active. AID 1662;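 active means mean replicate score, as percent of positive control median, at least 50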;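 further: strain carries kanamycin resistance gene driven by streptokinase promoter and grows in 40 µg/ml kanamycin; loss of luminescence reflects streptokinase promoter inhibition or plain growth inhibition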
Beta cell apopt – beta cell apoptosis inhibition | INS-1E cytokine-induced death, ATP luminescence, 48 h; percent of positive-control rescue, neutral wells zero | protection from apoptosis, % (no concentration beside the values) | 0.8% of 300,000 active | AID 435005;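 active means Every replicate reaches about 75%, or at least half do and their mean reaches it too, limit read from the data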;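 further: higher means more ATP so stronger rescue from cytokine killing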
Mdm2-MdmX conf – confirmation of human Mdm2/MdmX interaction inhibitors | Mdm2-MdmX binding, luminescent assay | inhibition, % at 8 µM | 55% of 10,000 active | shares compounds with Mdm2-MdmX inh | AID 489028; in the data active means inhibition above about 40%
Full FLuc ctr – counter-screen for Mdm2/MdmX inhibitors: full-length luciferase | 77% of 6,200 active | AID 504607 | SaOS-2 full-length luciferase counterscreen, luminescence | inhibition, % at 8 µM | shares compounds with Mdm2-MdmX inh;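 active means mean inhibition at 8 µM reaching about 37%, which flags the compound as non-specific, limit read from the data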;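 further: p53-null SaOS-2 cells with luciferase driven by a doxycycline-inducible promoter; compound on cells about two nights before reading with doxycycline added after day one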
Each line names hits and unclear results; the compound was inactive in the other large screens (follow-up assays come after a bar, where shown). Sampled rows, rich in hits. Any-hit rate of the full collection: about 4.8%.

CC1CCCCC1NC(=O)CSc1nnnn1C (stereo unspecified)	none (no result: CSC inhib, SKKanGAS inh, Beta cell apopt)
O=C(NC1CC2CCCC(C1)N2C(=O)Nc1ccccc1)C1CC1 (stereo unspecified)	none
N=C1c2ccccc2CN1c1ccc(N2CCOCC2)c(S(=O)(=O)Nc2ccc(Cl)cc2)c1	none
c1ccc(-n2nnnc2Sc2ncnc3sc4c(c23)CCCC4)cc1	Mdm2-MdmX inh 98 | Mdm2-MdmX conf 75 | Full FLuc ctr 48
CCCCC(=O)NC(c1ccc(C(C)C)cc1)c1ccc2cccnc2c1O (stereo unspecified)	Mdm2-MdmX inh 78, SKKanGAS inh 88 (no result: CSC inhib, Beta cell apopt) | Mdm2-MdmX conf 88 | Full FLuc ctr inactive
COc1ccc2[nH]c3c(N4CCN(Cc5ccc6c(c5)OCO6)CC4)ncnc3c2c1	Mdm2-MdmX inh 57.2 | Mdm2-MdmX conf inactive
COc1ccc(C(=O)C(CCCCC(CN(C)C)C(=O)c2ccc(OC)cc2)CN(C)C)cc1 (stereo unspecified)	Mdm2-MdmX inh 86 | Mdm2-MdmX conf 59 | Full FLuc ctr inactive
C=C1C(=O)[C@@]23[C@H](O)C[C@@H]4C(C)(C)CC[C@H](O)[C@]4(C)[C@@H]2C[C@H](O)[C@@H]1[C@H]3O	Mdm2-MdmX inh 83 | Mdm2-MdmX conf inactive
CCCCCC(=O)Nc1cc(S(=O)(=O)N2CCOCC2)ccc1N1CCCCC1	none
CCC(C)NC(=O)C1CCN(S(=O)(=O)c2cc([N+](=O)[O-])ccc2Cl)CC1 (stereo unspecified)	none
Cc1ccc(C)c2sc(NC(=O)c3nc4ccccc4s3)nc12	Mdm2-MdmX inh 58 | Mdm2-MdmX conf inactive
Fc1ccc(F)c(CNc2ncnc3cc(Cl)ccc23)c1	none
O=C(CCN1C(=O)c2ccc(Br)cc2C1=O)NC1CCCCC1	none
CC(C)CCNc1nnnc2c1sc1nc(N3CCOCC3)c3c(c12)CC(C)(C)SC3	Mdm2-MdmX inh 51 | Mdm2-MdmX conf inactive
CCN(CC)CCCNC(=O)c1ccc2c(Cl)c3c(nc2c1)CCCC3	Mdm2-MdmX inh 84 | Mdm2-MdmX conf 49 | Full FLuc ctr inactive
C=CCN(CC=C)C(=O)C1CCN(S(=O)(=O)c2ccc(N3CCCC3=O)cc2)CC1	none
Cc1nnc(NC(=O)C2CSC3(C)CCC(=O)N23)s1 (stereo unspecified)	none
CN1C(=O)C(C)(C)c2cc(S(=O)(=O)NCC3CCC(C(=O)NCc4ccccc4)CC3)ccc21 (stereo unspecified)	none
C=C1C(=O)[C@@]23[C@H](O)C[C@@H]4C(C)(C)CC[C@H](O)[C@@]4(C)[C@@H]2CC[C@@H]1[C@H]3O	Mdm2-MdmX inh 97, Beta cell apopt 99 | Mdm2-MdmX conf 100 | Full FLuc ctr 48
O=[N+]([O-])c1ccc(CSc2nnc(Cc3ccccc3)o2)cc1	none
Cc1cc2c(C)cc(=O)[nH]c2cc1NC(=O)CCl	none
Cc1ccccc1-n1ncc2c1CC(C)(C)CC2NC(=O)CCN1CCCCC1=O (stereo unspecified)	none
Cn1c2c(c(=O)n(C)c1=O)C(c1ccc(C(F)(F)F)cc1)CC(=O)N2 (stereo unspecified)	none
O=C(Nc1ccc(-c2nnc3n2CCCCC3)cc1)c1cc2ccccc2o1	none
COc1ccc(NC(=O)CSc2ccc3c4c(cccc24)C(=O)c2ccccc2-3)cc1	Mdm2-MdmX inh 58 | Mdm2-MdmX conf inactive
Cc1ccccc1NC(=S)NCc1ccc2[nH]c3c(c2c1)CCCC3	Mdm2-MdmX inh 65 (no result: Beta cell apopt) | Mdm2-MdmX conf inactive
Cn1c(N)c(C(=O)COC(=O)c2cc(C(F)(F)F)nc3ccccc23)c(=O)n(Cc2ccccc2)c1=O	Mdm2-MdmX inh 50 (no result: SKKanGAS inh) | Mdm2-MdmX conf inactive
CC(C)n1c(=O)n(CC(=O)NCC2CCCO2)c(=O)c2c3c(sc21)COC(C)(C)C3 (stereo unspecified)	none
Cc1cccc(Nc2ncnc3ccc(Br)cc23)c1	Mdm2-MdmX inh 76 | Mdm2-MdmX conf 59 | Full FLuc ctr inactive
CCOC(=O)c1c(C)[nH]c(C(=O)OCC(=O)Nc2cc(C)c(Cl)cc2OC)c1C	Mdm2-MdmX inh 53.9 | Mdm2-MdmX conf inactive
COc1ccc(NC(=O)CSc2nc3c(sc4ccccc43)c(=O)n2CCCN2CCCC2)cc1	Mdm2-MdmX inh 98 | Mdm2-MdmX conf 70 | Full FLuc ctr inactive
CC(C)c1cccc(-c2ccc3c(c2)S(=O)(=O)c2cccc(C(=O)NCc4ccccc4)c2C3=O)c1	Mdm2-MdmX inh 59 (no result: CSC inhib, SKKanGAS inh) | Mdm2-MdmX conf inactive
NS(=O)(=O)c1ccc2nc(NC(=O)c3ccc4ncsc4c3)sc2c1	none
COc1ccc(NC(=O)CC23CC4CC(CC(Br)(C4)C2)C3)c(OC)c1	none (no result: Beta cell apopt)
Cc1ccc(C(=O)NNC(=O)c2ccco2)cc1	none
Brc1ccc2ncnc(NCc3ccccc3)c2c1	Mdm2-MdmX inh 84 | Mdm2-MdmX conf 81 | Full FLuc ctr 53
O=C(COC(=O)c1nc(Cl)c(Cl)c(Cl)c1Cl)c1ccc[nH]1	Mdm2-MdmX inh 73 (no result: Beta cell apopt) | Mdm2-MdmX conf inactive
Cc1[nH]n(-c2ccccc2)c(=O)c1/C=N/NC(=O)c1cccc([N+](=O)[O-])c1	Mdm2-MdmX inh 51.9 (no result: SKKanGAS inh) | Mdm2-MdmX conf 44.0 | Full FLuc ctr inactive
Cc1cccc(N2CCN(C(=O)c3ccc4[nH]c(C)c(C)c4c3)CC2)c1C	Mdm2-MdmX inh 60 (no result: SKKanGAS inh) | Mdm2-MdmX conf 58 | Full FLuc ctr 71
CCCCC(=O)NC(c1ccco1)c1cc(Cl)c2cccnc2c1O (stereo unspecified)	Mdm2-MdmX inh 63, CSC inhib 102, SKKanGAS inh 52, Beta cell apopt 104 | Mdm2-MdmX conf 56 | Full FLuc ctr inactive
COc1ccc2c(c1)c(C(C)=O)c(C)n2-c1ccccc1	none
COc1ccc2[nH]c3c(N4CCC(O)(c5cccc(C(F)(F)F)c5)CC4)ncnc3c2c1	Mdm2-MdmX inh 74.5 | Mdm2-MdmX conf 66.9 | Full FLuc ctr inactive
COc1cc(-n2c(=O)c3ccccc3n(CC(=O)c3ccccc3)c2=O)cc(OC)c1OC	Mdm2-MdmX inh 83 | Mdm2-MdmX conf inactive
CC1CCN(C(=O)c2cc(Cl)ccc2NC(=O)c2ccco2)CC1	none (no result: Beta cell apopt)
COc1ccc(-c2cc(=O)oc3cc4occ(C)c4cc23)cc1	none
Cc1ccc(C(C)NC(=S)NC2CCCCC2)cc1C (stereo unspecified)	none
O=C(NCC1CCCN1S(=O)(=O)c1cccs1)c1ccc([N+](=O)[O-])cc1 (stereo unspecified)	none

Compound activity deposited in PubChem BioAssay by several laboratories.
